Results published in ChEMBL document CHEMBL4513216, “Probing the Open Global Health Chemical Diversity Library for Multistage-Active Starting Points for Next-Generation Antimalarials” (ACS Infect Dis, 2020).

Assay: Toxicity liver stage against HepG2, at 10uM
Type: cell-based
Design: test concentration 10 uM, cell line HepG2-A16-CD81EGFP
Settings: human, HepG2-A16-CD81EGFP cells; read-out: INHIBITION
Procedure, shortened: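 Uninfected HepG2-A16-CD81EGFP cells, 3 × 10^3 per well, 1536-well, plated on prespotted compound at 10 μM final, parasite-free screening media added to match infected plates; puromycin 10 μM positive, DMSO 0.5% negative; run in parallel with 48 h PbLuc assay at 37 °C, 5% CO2; viability by CellTiter-Glo luminescence, normalized to controls.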

Structure (SMILES) | cytotoxicity at 10 µM [%]
O=C(NCCN1CCCCC1)C(c1ccccc1)N1CCCC1 (configuration not stated) | -1.46
CCC(CC)NC(=O)c1ccc2c(c1)C(c1nc[nH]n1)CN2S(C)(=O)=O (configuration not stated) | -138
COC1COC2(CCN(C(=O)c3cnc(C)cn3)CC2)C1 (configuration not stated) | 4.29
CC/N=c1\nc(NCC)nc2n1C(O)(Nc1cc(C)ccc1C)CS2 (configuration not stated) | 10.3
Oc1nc(N2CCOCC2)nc2nccc(-c3ccccn3)c12 | 7.52
O=C(NC[C@H]1OC[C@@H]2CCN(C(=O)c3ccco3)C[C@@H]21)C1CC1 | -6.2
O=C(c1ccco1)N1CCC2(CCOC2)C1 (configuration not stated) | -3.65
CS(=O)(=O)c1cn[nH]c1C1CCCCN1C(=O)c1cnccn1 (configuration not stated) | -2.13
CN(C)CC(=O)N1C[C@@H]2CC[C@H](Oc3ccccc3)[C@@H]2C1 | -26.4
Cc1ncc(CN2CCCC(c3nc4ccccc4n3C(C)C)C2)s1 (configuration not stated) | -24.9
O=C(Cc1ccccn1)N1CCC(O)(Cn2ccc3ccncc32)CC1 | -5.24
Cc1cc(-c2cnc(NC3CC3)nc2-c2ccco2)on1 | -23.2
Cc1cc(C)nc(Nc2cccc(C3CCCN(C(C)C)C3)n2)n1 (configuration not stated) | -19.4
O=C(CSc1nnc(N2CCOCC2)s1)NCc1cccs1 | 1.66
O=C(NC1CCCCC1)c1c(F)cccc1F | 3.32
Cc1nc(CNC(=O)NCC2(C)CCCc3ccccc32)no1 (configuration not stated) | -3.05
CSc1cc2c(cc1NC(=O)N(C)Cc1cnn(C)c1)OCCO2 | 5.25
CN1CCN(C2CCN(Cc3noc(C(C)(C)C)n3)CC2)C1=O | 17.1
CCC1COCCN1C(=O)CNC(=O)c1ccoc1C (configuration not stated) | -7.51
COCCCn1ccc(NC2CCSCC2)n1 | 3.04
Cc1nc(-c2ccc(S(=O)(=O)N3CCC=C(F)C3)cc2)co1 | 13.4

Structure (SMILES) | cytotoxicity at 10 µM [%]
CC(NC(=O)c1cc(-c2cccc(Cl)c2)no1)C(=O)N(C)C (configuration not stated) | -2.16
CC(C)(C)c1n[nH]c(C2CN(C(=O)c3cc(C4CC4)[nH]n3)CCO2)n1 (configuration not stated) | -7.2
Cc1nn(C)c(C)c1CC(=O)N1CCCC1Cn1cccn1 (configuration not stated) | -14.8
CC(C)CC(CCO)CNC(=O)N1CCC1(C)C (configuration not stated) | -3.25
Cc1nn(C(C)C)c(C)c1S(=O)(=O)Nc1ccc(C(=O)O)c(Cl)c1 | -9.5
CC(C)(C)C(=O)NCCCn1cncn1 | -9.46
Cc1nn(C)c(C)c1OCC(=O)N1CCC(O)(C(F)(F)F)CC1 | -5.09
Cc1noc(C)c1CSCc1nc(N)c2ccccc2n1 | 5.15
COCC(=O)NC(c1ccc(Cl)cc1)C(F)(F)F (configuration not stated) | 6.76
Cc1ccc(CN(C)c2cc(N3CCCC3CO)ncn2)s1 (configuration not stated) | 5.6
CC(O)CN1CCN(CCOCC(F)(F)F)CC1 (configuration not stated) | -3.51
CSCC(=O)NS(=O)(=O)c1ccc(C#N)c(C(F)(F)F)c1 | 17.2
CC(C)(C)NS(=O)(=O)c1cc(NC(=O)C2CC2)ccc1F | -10.6
CNc1cc(N2CCCC2CNCc2ccccn2)ncn1 (configuration not stated) | 7.31
Cc1cc(C)n(C2CCCN(C(=O)c3ccc(F)cc3F)C2)n1 (configuration not stated) | 0.743
CS(=O)(=O)N[C@@H]1CCN(Cc2cccs2)[C@H]1Cc1cccnc1 | -78.5
O=C(c1cccnc1-c1ccc2c(c1)OCCO2)N1CCCC1 | 3.82
CS(=O)(=O)c1ccc(-c2cc(C3CC3)c(C#N)c(N)n2)cc1 | -8.11
Cc1noc(C)c1C(=O)N1CCC2(CC1)c1nc[nH]c1CCN2C | 7.9
Cc1nc(C2CCCNC2)cc(N(Cc2c(C)nn(C)c2C)C2CC2)n1 (configuration not stated) | -7.23
CC(C)Cn1cncc1-c1nc2c([nH]1)CCCNC2=O | 15

Structure (SMILES) | cytotoxicity at 10 µM [%]
Fc1cc(Cl)cnc1N1CCCC(c2nccn2Cc2ccccn2)C1 (configuration not stated) | -3.54
O[C@H]1[C@H](n2cc(-c3cncnc3)nn2)c2ccccc2C12CCNCC2 | -1.39
O=c1[nH]nc(C2CC2)n1-c1cccc(Cl)c1 | -3.11
CSc1nccc(N2CCC3(CCCN(CC4CC4)C3)C2)n1 (configuration not stated) | -10.1
CC(C)=CCN1CCC(c2nccn2Cc2cscn2)CC1 | -13
CCN(Cc1ccc2c(c1)OCO2)S(=O)(=O)N(C)C | -2.97
Cc1cccc(C(=O)N2CCCCC2c2nc(C)cs2)n1 (configuration not stated) | -7.26
O=C(NCC1CCCO1)N1CCN(Cc2ccc3c(c2)CCO3)CC1 (configuration not stated) | -5.91
O=C(c1nn(-c2ccccc2F)cc1O)N1CCCSCC1 | -0.0414
CCc1ccc(C(=O)N2CCN(CC(O)CC)CC2)o1 (configuration not stated) | -17.6
COc1c(C)cnc(CN2CCOC(Cn3nc(C)cc3C)C2)c1C (configuration not stated) | 3.66
Cc1nn(C)c(N2CCOCC2)c1CNC1CCN(C2CC2)CC1 | -3.96
Fc1ccc(-c2cnc(CN3CCOC(Cn4cccn4)C3)o2)cc1 (configuration not stated) | -12.1
Cc1nc(C2CCCN(C(=O)c3cc(C(C)(C)C)on3)C2)no1 (configuration not stated) | -11.9
CC(=O)Nc1nc(C(=O)NCc2ccc(N3CCOC(C)C3)nc2)cs1 (configuration not stated) | 0.109
CN(Cc1nnc2n1CCC2)C(=O)CCc1ccc2c(c1)OCO2 | -14
O=C(NCc1nncn1-c1ccccc1)C1CC1 | -13.1
CC(C)c1nc(C2CCCN2C(=O)CCn2cncn2)no1 (configuration not stated) | -2.38
Cc1ccc(C)c(S(=O)(=O)CCNC2CCc3ncnn3C2)c1 (configuration not stated) | -30.6
CC(NCc1nnc2n1CCCC2)C(=O)N1CCc2sccc2C1 (configuration not stated) | -26.2
Cc1nc(CN2CCN(C(C)c3nc(C4CC4)no3)CC2)no1 (configuration not stated) | -6.34

Structure (SMILES) | cytotoxicity at 10 µM [%]
CC(C)(CNC(=O)NCCc1ccn(-c2ccccc2)n1)C(N)=O | -16.8
CN(C)c1cc(CNC(=O)c2cc(Cl)ccn2)ccn1 | -15
Cc1nc(CN2CCCC(N(C)Cc3nnc(C4CC4)o3)C2)no1 (configuration not stated) | -24.2
CCOc1ccccc1CSCCn1nc2ccccn2c1=O | 1.88
CCc1nc(CN2CCCN(C(=O)C3CCOC3)CC2)cs1 (configuration not stated) | 3.09
COc1ccc(-c2nc(CNCCn3cccn3)cs2)cc1 | -1.17
COc1cccc(CN(C)Cc2nc3c(cnn3C)c(=O)[nH]2)c1OC | -4.28
CCOCC(O)CN1CCN(C(=O)C2CC2)CC1 (configuration not stated) | -7.2
CC(C)C[C@H](N)c1nnc(SCC(N)=O)o1 | 4.95
CCOc1ccc(Br)cc1-c1cc(N)[nH]n1 | -2.97
Cc1ccc(CN2C[C@H](N3CCOCC3)[C@@H]3OCCC[C@@H]32)o1 | -125
C[C@H]1CN(C)C[C@@]12COCCN(C(=O)Cc1ccccc1)C2 | 3.65
O=C1NC(c2ccccc2)=N[C@@]12CC[C@@H]1CN(Cc3ccccc3)C[C@@H]12 | -5.23
Fc1cnc(N2CC[C@@H]3O[C@H](COCc4ccccn4)CC[C@@H]32)nc1 | 2.9
CN(C)C(=O)CN1CCC2(CCN(Cc3nccs3)CC2)C1=O | 1.31
Cc1n[nH]cc1CNCC1(c2ccc3c(c2)OCO3)CCOCC1 | 7.73
COCC(=O)NC[C@]12COC[C@H]1CN(c1ncc(F)cn1)C2 | -143
CC1CCN(c2nc3cn(-c4ccccc4)c(=O)c-3c[nH]2)CC1 | -12.6
O=c1c2c[nH]c(N3CCOCC3)nc-2cn1-c1ccc2c(c1)OCO2 | -13.1
